# Experimental data taken from PMC6516474 (Journal of the American Chemical Society, 2019).
# pEC50: −log10 of the molar value. Where two headings read alike, the source gives them in different places. Starred links: 1 amine or outer side, 2 acyl side, 3 side chain; linkers in the order of their positions; H or OH if unused. Positions of bridges follow the written chain, without caps; N, C: chain ends. Non-standard residues stand in square brackets, D forms with d. Residues, ends and D or L forms follow the SMILES beside them. Chains are numbered I, II in the order given. Actinocin(9to1) = Cc1c2oc3c(C)ccc(C(=O)[*:1])c3nc-2c(C(=O)[*:2])c(N)c1=O; NMeV = CN[C@H](C(=O)O)C(C)C; Sar = CNCC(=O)O
# Key:
# caspase-3 activation = test: Immunofluorescence apoptosis, NIH-3T3; format: cell-based, mouse; details: NIH-3T3, 24 h; 79a 0.111 µM, 92 0.038 µM, 97 0.042 µM; mitomycin C as validation
# MDA-MB-231 = test: Proliferation EC50, MDA-MB-231; format: cell-based, human; details: for pEC50: read-out: EC50 MDA-MB-231, MDA-MB-231; for fold more potent than 79a: MDA-MB-231, EC50 comparison
# caspase-3 = test: Immunofluorescence apoptosis, HeLa; format: cell-based, human; details: 24 h, 79a 0.015 µM, 92 0.012 µM
# NIH-3T3 = test: AlamarBlue proliferation assay, NIH-3T3; format: cell-based, mouse; details: for toxicity against NIH-3T3: 3 µM; for toxicity to NIH-3T3: growth inhibition screen at 1 and 3 µM; for pEC50: read-out: EC50 NIH-3T3, NIH-3T3, inherently-insensitive line
# HEK293T = test: AlamarBlue proliferation assay, HEK293T; format: cell-based; details: for fold more potent than 81 and digoxin 82: EC50 comparison
# cancer cell lines = test: Broad anticancer activity over cancer cell lines; format: cell-based; details: range over cancer cell lines
# γ-H2AX [1] = test: Immunofluorescence DNA-damage response, HeLa; format: cell-based, human; details: 24 h, 79a 0.015 µM, 92 0.012 µM
# [2] = system: MEFs (a mouse embryonic fibroblast line); test: Toxicity against MEF; format: cell-based; details: 3 µM
# γ-H2AX [3] = test: Immunofluorescence DNA-damage response, NIH-3T3; format: cell-based, mouse; details: NIH-3T3, 24 h; 79a 0.111 µM, 92 0.038 µM, 97 0.042 µM; mitomycin C as validation
# [4] = system: HFF1 (a human fibroblast line); test: Toxicity against HFF1; format: cell-based
# [5] = system: HEK293T, HeLa, Cos7, Raji, NIH-3T3; test: AlamarBlue proliferation screen over a cell line panel; format: cell-based; details: 2 days
# Method in brief: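 Panel includes Raji (human Burkitt's lymphoma, grown in suspension) and NIH-3T3 (non-transformed mouse fibroblast) alongside adherent lines. Test compounds were screened at 2 µM and 0.6 µM, and proliferation was read by AlamarBlue over 2 days. The assay was validated by comparing normalized AlamarBlue signal averages of DMSO-treated cells with those of cells given 2 µg/ml puromycin (Z′ factor calculated).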
# [6] = system: HF-II-E (a hepatoma line from rat); test: Toxicity against HF-II-E; format: cell-based
# U87 = test: Proliferation EC50, U87; format: cell-based, human; details: U87, EC50 comparison
# HEPG2 = test: Proliferation EC50, HEPG2; format: cell-based, human; details: HEPG2, EC50 comparison
# [7] = system: RAW (a virally-transformed mouse macrophage line); test: Toxicity against RAW; format: cell-based
# [8] = read-out: EC50 in HEK293T cells, HEK293T, 5 most potent compounds
# [9] = Homo sapiens, HEK-293T, 48 h, read-out: EC50 in HEK293T
# [10] = read-out: EC50 in HEK293T, HEK293T, proliferation over 2 days, AlamarBlue
# [11] = Homo sapiens, HEK-293T, read-out: EC50 in HEK293T cells
structure (smiles),measurement,setting,value
"C[C@@H]1O[C@@H](O[C@H]2CC[C@@]3(CO)[C@H](CC[C@@H]4[C@@H]3CC[C@]3(C)[C@@H](C5=CC(=O)OC5)CC[C@]43O)C2)[C@H](O)[C@H](O)[C@H]1O [79a, cannogenol-L-α-rhamnoside]",caspase-3 activation,caspase-3 activation,did not upregulate
same,pEC50,MDA-MB-231,6.95
same,caspase-3 upregulation,caspase-3,Little upregulation
same,toxicity against NIH-3T3,NIH-3T3,nontoxic
same,toxicity to NIH-3T3,NIH-3T3,none of which were toxic to NIH-3T3
same,pEC50,NIH-3T3,< 5.52
same,fold more potent than 81 and digoxin 82,HEK293T; HEK293T,2–3 fold
same,pEC50,HEK293T; [8],> 7.00
same,concentrations of broad anticancer activity,cancer cell lines,10 to 100 nM
same,γ-H2AX upregulation,γ-H2AX [1],upregulated significantly
same,toxicity against MEF,[2],nontoxic
same,γ-H2AX upregulation (DNA-damage response),γ-H2AX [3],did not upregulate
"CN[C@@H]1C[C@H]2O[C@@](C)([C@@H]1OC)n1c3ccccc3c3c4c(c5c6ccccc6n2c5c31)C(=O)NC4 [Staurosporine, reference compound]",caspase-3 upregulation,caspase-3,upregulated
same,γ-H2AX upregulation,γ-H2AX [1],upregulated
"Cc1c2oc3c(C)ccc(C(=O)N[C@@H]4C(=O)N[C@H](C(C)C)C(=O)N5CCC[C@H]5C(=O)N(C)CC(=O)N(C)[C@@H](C(C)C)C(=O)O[C@@H]4C)c3nc-2c(C(=O)N[C@@H]2C(=O)N[C@H](C(C)C)C(=O)N3CCC[C@H]3C(=O)N(C)CC(=O)N(C)[C@@H](C(C)C)C(=O)O[C@@H]2C)c(N)c1=O [actinomycin D] (I: T[dV]P[Sar][NMeV] / II: T[dV]P[Sar][NMeV]; ester I:1-I:C, II:1-II:C; linker I:N-II:N via Actinocin(9to1))",pEC50,HEK293T; [9],8.70
C[C@H]1CCC/C=C/[C@@H]2C[C@H](O)C[C@H]2[C@H](O)/C=C/C(=O)O1 [brefeldin A],pEC50,HEK293T; [9],6.70
"C[C@]12C[C@@H](O)[C@H]3[C@@H](CC[C@]4(O)C[C@@H](O)C[C@@H](O)[C@]34CO)[C@@]1(O)CC[C@@H]2C1=CC(=O)OC1 [compound 1, ouabagenin]",toxicity to NIH-3T3,NIH-3T3,none of which were toxic to NIH-3T3
same,pEC50,HEK293T; [10],> 6.00
same,effect against HFF1,[4],effective
"C[C@@H]1O[C@@H](O[C@H]2C[C@@H](O)[C@]3(CO)[C@H]4[C@H](O)C[C@]5(C)[C@@H](C6=CC(=O)OC6)CC[C@]5(O)[C@@H]4CC[C@]3(O)C2)[C@H](O)[C@H](O)[C@H]1O [compound 2, ouabain]",toxicity to NIH-3T3,NIH-3T3,none of which were toxic to NIH-3T3
same,pEC50,HEK293T; [9],> 6.00
same,effect against HFF1,[4],effective
"C[C@]12CC[C@H]3[C@@H](CC[C@@H]4C[C@@H](O)CC[C@@]43CO)[C@@]1(O)CC[C@@H]2C1=CC(=O)OC1 [compound 5, cannogenol]",activity against NIH-3T3 in proliferation screen,"NIH-3T3; 2 µM, 2 days",activity against every line except NIH-3T3
same,pEC50,HEK293T; [10],~6.00
same,activity in proliferation screen,[5]; 0.6 µM,affecting most lines
same,activity in proliferation screen,[5]; 2 µM,active
"C[C@]12CC[C@H](O)C[C@H]1CC[C@@H]1[C@@H]2CC[C@]2(C)[C@@H](C3=CC(=O)OC3)CC[C@]12O [compound 80, digitoxigenin, reference compound]",toxicity to NIH-3T3,NIH-3T3,none of which were toxic to NIH-3T3
same,pEC50,HEK293T; [9],> 6.00
"C[C@H]1O[C@@H](O[C@H]2[C@@H](O)C[C@H](O[C@H]3[C@@H](O)C[C@H](O[C@H]4CC[C@@]5(C)[C@H](CC[C@@H]6[C@@H]5CC[C@]5(C)[C@@H](C7=CC(=O)OC7)CC[C@]65O)C4)O[C@@H]3C)O[C@@H]2C)C[C@H](O)[C@@H]1O [compound 81, digitoxin]",toxicity to NIH-3T3,NIH-3T3,none of which were toxic to NIH-3T3
same,pEC50,HEK293T; [9],> 6.00
same,pEC50,HEK293T; [11],> 7.00
same,effect against HFF1,[4],effective
"C[C@H]1O[C@@H](O[C@H]2[C@@H](O)C[C@H](O[C@H]3[C@@H](O)C[C@H](O[C@H]4CC[C@@]5(C)[C@H](CC[C@@H]6[C@@H]5C[C@@H](O)[C@]5(C)[C@@H](C7=CC(=O)OC7)CC[C@]65O)C4)O[C@@H]3C)O[C@@H]2C)C[C@H](O)[C@@H]1O [compound 82, digoxin]",toxicity to NIH-3T3,NIH-3T3,none of which were toxic to NIH-3T3
same,pEC50,HEK293T; [9],> 6.00
same,pEC50,HEK293T; [11],> 7.00
"C[C@@H]1O[C@H](O[C@H]2CC[C@]3(CO)[C@H]4CC[C@]5(C)[C@@H](C6=CC(=O)OC6)CC[C@]5(O)[C@@H]4CC[C@]3(O)C2)[C@H](O)[C@H](O)[C@H]1O [compound 92, strophanthidol-L-α-rhamnoside]",caspase-3 activation,caspase-3 activation,did not upregulate
same,fold more potent than 79a,MDA-MB-231,3–4 fold
same,pEC50,MDA-MB-231,7.42
same,caspase-3 upregulation,caspase-3,Little upregulation
same,toxicity against NIH-3T3,NIH-3T3,nontoxic
same,pEC50,NIH-3T3,< 5.52
same,fold more potent than 81 and digoxin 82,HEK293T; HEK293T,2–3 fold
same,pEC50,HEK293T; [8],> 7.00
same,effect against HF-II-E,[6],ineffective
same,concentrations of broad anticancer activity,cancer cell lines,10 to 100 nM
same,γ-H2AX upregulation,γ-H2AX [1],upregulated significantly
same,fold more potent than 79a,U87,3–4 fold
same,toxicity against MEF,[2],nontoxic
same,fold more potent than 79a,HEPG2,3–4 fold
same,γ-H2AX upregulation (DNA-damage response),γ-H2AX [3],did not upregulate
"C[C@@H]1O[C@@H](O[C@H]2CC[C@@]3(C)[C@H](CC[C@@H]4[C@@H]3CC[C@]3(C)[C@@H](C5=CC(=O)OC5)CC[C@]43O)C2)[C@H](O)[C@H](O)[C@H]1O [compound 97, digitoxigenin-L-α-rhamnoside]",caspase-3 activation,caspase-3 activation,did not upregulate
same,fold more potent than 79a,MDA-MB-231,3–4 fold
same,pEC50,MDA-MB-231,7.38
same,toxicity against NIH-3T3,NIH-3T3,nontoxic
same,pEC50,NIH-3T3,< 5.52
same,effect against RAW,[7],ineffective
same,fold more potent than 81 and digoxin 82,HEK293T; HEK293T,2–3 fold
same,pEC50,HEK293T; [8],> 7.00
same,effect against HF-II-E,[6],ineffective
same,concentrations of broad anticancer activity,cancer cell lines,10 to 100 nM
same,fold more potent than 79a,U87,3–4 fold
same,toxicity against MEF,[2],nontoxic
same,fold more potent than 79a,HEPG2,3–4 fold
same,γ-H2AX upregulation (DNA-damage response),γ-H2AX [3],did not upregulate
"CO[C@@]12[C@H](COC(N)=O)C3=C(C(=O)C(C)=C(N)C3=O)N1C[C@@H]1N[C@@H]12 [mitomycin C, reference compound]",caspase-3 activation,caspase-3 activation,Caspase-3-uregulation only in NIH-3T3
same,pEC50,HEK293T; [9],5.40
same,γ-H2AX upregulation (DNA-damage response),γ-H2AX [3],DDR-upregulation
